Laboratory results taken from publication PMC10450003 (Clinical Pharmacokinetics, 2023).
Where two headings read alike, the source gives them in different places.

Tests used:
[1] = Metabolite profiling in pooled fecal homogenate; format: in vivo, human; settings: subjects on hemodialysis
[2] = Mass balance: recovery of radioactive dose in urine, feces and dialysate; format: in vivo, human; settings: subjects on hemodialysis; sum of all dialysis treatments (3 times per week, 4 h); total radioactivity (LSC); mean, n = 6
[3] = Safety: adverse events in the phase 1 study; format: in vivo, human
[4] = cited from earlier work
[5] = format: in vivo, human; settings: for total radioactivity in whole blood lower than that in plasma: based on mean Cmax and AUCinf; for time to maximum concentration (post-dose): single IV bolus
Method in brief: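 Six healthy and six HD adult males received one 1 mL IV bolus of [14C]-labelled test compound in 0.9% NaCl: 100 μCi, about 200 μg, 1.7–3.0 μg/kg. HD subjects were dosed via the dialysis port after the last weekly dialysis. Plasma aliquots were counted by LSC; whole blood was combusted in an oxidizer before LSC. Results were converted to ng-eq. Noncompartmental analysis used actual sample times and dose: Cmax, tmax, AUClast, AUCinf, t1/2, CL, Vz.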

[6] = test system: other receptors, ion channels, or transporters; settings: other than kappa-opioid receptor; cited from earlier work
[7] = test system: CYP1A2, CYP2C19, CYP2C8, CYP2C9, CYP2D6, or CYP3A; settings: human hepatic microsomes or in vitro hepatocytes; cited from earlier work

For CC(C)C[C@@H](NC(=O)[C@@H](Cc1ccccc1)NC(=O)[C@H](N)Cc1ccccc1)C(=O)N[C@H](CCCCN)C(=O)N1CCC(N)(C(=O)O)CC1 [Difelikefalin, 4-amino-1-[(2R)-6-amino-2-[[(2R)-2-[[(2R)-2-[[(2R)-2-amino-3-phenylpropanoyl]amino]-3-phenylpropanoyl]amino]-4-methylpentanoyl]amino]hexanoyl]piperidine-4-carboxylic acid], the “share of total radioactivity excreted in feces recovered as unchanged difelikefalin” value [1] was 84.8%, the “Percent of dose recovered in dialysate” value [2] was 19.5% and the “TEAEs considered by the investigator unrelated to study treatment” value ([3]; all 12 participants) was 17 of 24. For the same compound, the “subjects reporting treatment-emergent AEs (TEAEs)” value ([3]; healthy subjects, of n = 6) was “three of the six”, the “abuse potential, physical dependence, respiratory depression” value [4] was “no abuse potential, no physical dependence, and no respiratory depression effects” and the “total radioactivity in whole blood lower than that in plasma” value ([5]; healthy subjects) was about 45%. For the same compound, the “time to maximum concentration (post-dose)” value ([5]; healthy subjects, plasma total radioactivity) was 5 min, the “mean AUC, subjects on HD versus healthy subjects” value ([5]; plasma total radioactivity, ratio of mean AUC, HD higher) was “approximately 11 fold” and the “total radioactivity in whole blood lower than that in plasma” value ([5]; subjects on hemodialysis) was “approximately 38%”. For the same compound, the “time to maximum concentration (post-dose)” value ([5]; subjects on hemodialysis, plasma total radioactivity) was 5 min, the “activity at other receptors, ion channels, or transporters” value [6] was “no activity at other receptors, ion channels, or transporters” and the “metabolism by cytochrome P450 (CYP) enzymes” value [7] was “not metabolized”.
